An excerpt weighted towards active compounds, which were near 1.2% of everything screened.
CHO-K1 Ca antag = nonselective inhibitor or artifact in parental CHO-K1 cells; hit rate 0.6% among 360,000; AID 602250; ATP-induced calcium, Fluo-8 fluorescence; inhibition, % at 3 µM;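 active means inhibition above a per-plate cutoff, the plate's mean sample inhibition plus 3 SD, cut at about 24% in these data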
CHO-K1 Ca ag = nonselective activator or artifact in parental CHO-K1 cells; Fluo-8 calcium fluorescence; scaled to maximal ATP response, vehicle zero; activation, % at 3 µM; hit rate 0.48% among 360,000; in the data active means activation above about 15%;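 further: untransfected CHO-K1 host cells lacking M1 receptor as counterscreen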
TRPML3 ag = human mucolipin-3 channel agonism. Q8TDD5. hit rate 0.29% among 220,000. AID 1448. activation, % at 3 µM. HEK293 TRPML3-YFP, Fluo-8 calcium fluorescence; 100% = the carbachol control signal;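 active means activation above its plate's cutoff, the mean activation of the plate's test wells plus 3 SD, cut at about 12% in these data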
Target sequence (Q8TDD5 whole entry, looked up): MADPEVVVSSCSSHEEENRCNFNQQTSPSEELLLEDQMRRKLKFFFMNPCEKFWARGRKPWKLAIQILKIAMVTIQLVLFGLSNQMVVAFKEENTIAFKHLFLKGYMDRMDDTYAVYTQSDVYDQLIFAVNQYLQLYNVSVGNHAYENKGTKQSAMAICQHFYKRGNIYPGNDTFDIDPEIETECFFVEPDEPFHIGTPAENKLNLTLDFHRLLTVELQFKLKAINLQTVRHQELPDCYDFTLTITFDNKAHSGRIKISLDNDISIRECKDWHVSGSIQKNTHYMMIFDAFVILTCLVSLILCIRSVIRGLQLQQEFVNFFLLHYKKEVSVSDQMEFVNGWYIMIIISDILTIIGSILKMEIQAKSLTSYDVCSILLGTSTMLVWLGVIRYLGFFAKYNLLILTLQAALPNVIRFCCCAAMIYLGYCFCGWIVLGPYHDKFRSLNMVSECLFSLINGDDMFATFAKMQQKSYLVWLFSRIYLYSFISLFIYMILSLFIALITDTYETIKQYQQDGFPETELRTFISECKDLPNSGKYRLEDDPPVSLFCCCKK
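Material: TRPML3-YFP stable HEK293 cells | Dosing: One concentration, 3 µM nominal, 0.3% DMSO | Timing: 125 s total fluorescence read per well | Technique: Fluo-8 calcium dye fluorescence, ex 470-495, em 515-575 nm | Measure: Percent activation from peak-to-basal fluorescence ratio, scaled between DMSO and carbachol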
M1 PAM parental = counter-screen for M1 PAMs: effect in parental CHO-K1 cells. activation, % at 3 µM. hit rate 0.02% among 360,000. AID 602247. ATP EC20, Fluo-8 calcium fluorescence; 0% at ATP EC20, 100% at ATP max;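 active means activation above the run cutoff, the mean activation of all test compounds plus 3 SD, cut at about 40% in these data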;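 further: peak over basal fluorescence ratio in a 140 s read after ATP addition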
zfTRPN1 agonist = agonists of zebrafish TRPN1 channel; AID 1424; hit rate 0.18% among 220,000; HEK293 zebrafish TRPN1-YFP, Fluo-8 calcium fluorescence; 100% = response to 87 µM carbachol; activation, % at 3 µM;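 active means activation above its plate's cutoff, the mean activation of test wells on that plate plus 3 SD, cut at about 19% in these data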
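System: zebrafish TRPN1-YFP in HEK293 cells / Dosing: 3 µM single point / Timing: dye loading 1 h at 37 °C, then 30 min room temperature / Signal: Fluo-8 calcium fluorescence, excitation 470-495 nm, emission 515-575 nm / Read-out basis: percent activation from peak over basal fluorescence ratio, control-normalized / Control set: high carbachol 87 µM, low DMSO alone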
A number is an active result; - = inactive; . = not tested or not shown.

SMILES	CHO-K1 Ca antag	CHO-K1 Ca ag	TRPML3 ag	M1 PAM parental	zfTRPN1 agonist
Cn1c(=O)c(C(=O)NNC(=O)c2ccccc2Br)c(O)c2ccccc21	-	-	.	-	.
Cn1c(=O)c(NCCc2ccccc2)c2c3c(cccc31)C(=O)c1ccccc1-2	70	124	83	-	126
Nc1nc(CN2CCN(c3ccccc3F)CC2)nc(Nc2ccccc2)n1	31	-	-	-	-
O=C(NCC1CC1)c1ccc2sc([C@@H]3O[C@H](CO)[C@H](O)[C@H](O)[C@H]3O)nc2c1	-	-	.	-	.
Cc1cc(OCc2cc(C(=O)N3CCC(Oc4cccnc4)CC3)no2)cc(C)c1Cl	25.5	-	.	-	.
CCOC(=O)C1=C[C@@H](C2CCCC2)N(S(=O)(=O)c2ccc([N+](=O)[O-])cc2)[C@H]1c1ccccc1	31.2	-	.	-	.
CCCCCC(=O)NNC(=O)Nc1ccccc1	-	-	-	-	-
COc1ccccc1CCc1nnc(CCC(=O)N(C)Cc2cccc3cnccc23)o1	25	-	-	-	-
Cc1ccc(/C=N/NC(=O)c2ccc3ccccc3c2)s1	25	-	.	-	.
Cc1cccc(C)c1-n1nnnc1C(c1ccnc2ccccc12)N1CCN(C(=O)OCc2ccccc2)CC1 (centres undefined)	-	-	.	-	.
Cc1ccc(OCCn2cc(/C(N)=N/O)c3ccccc32)cc1C	28	-	-	-	-
Brc1ccc(C2=Nn3c(nnc3-c3cccnc3)SC2)s1	-	-	-	-	-
COc1cc(C2=NOC(C(=O)Nc3ccc4c(c3)OCO4)C2)cc(OC)c1OC (centres undefined)	-	18.4	.	-	.
Cc1cccc(OC(C)C(=O)OCC(=O)Nc2sccc2C(N)=O)c1 (centres undefined)	-	16	.	-	.
CCOC(=O)/C=C/C(=O)Nc1ccc(Oc2ccccc2)cc1	28.3	-	-	-	-
CC(=O)C1=C(O)C(=O)N(c2ccc(C)cc2)C1c1ccc([N+](=O)[O-])cc1 (centres undefined)	-	16	-	-	-
COc1ccc(NC(=O)CSc2ncccc2C(=O)OC(C)C)cc1OC	26.9	-	-	-	-
Cc1occc(=O)c1OCc1c(F)cccc1Cl	-	16	-	-	-
CCN(CC)S(=O)(=O)c1cccc(NC(=O)/C=C/c2ccc([N+](=O)[O-])cc2)c1	-	-	-	-	-
COc1ccc(-c2ccc(C(=O)NCc3ccc(F)c(F)c3)c3occc23)c(C)c1	-	-	.	-	.
COC(=O)c1c(C(=O)OC)c(-c2ccc(F)cc2)n2c1CS(=O)(=O)C2	-	-	.	-	.
COc1ccc(NC(=O)C2Cc3c(-c4cccc(C(C)=O)c4)ccnc3O2)cc1OC (centres undefined)	24	-	.	-	.
CCOC(=O)NNC(=O)C1CCC(C)CC1 (centres undefined)	-	19	-	-	-
CC(=O)C1=CCC(c2cccc3ccccc23)N(S(=O)(=O)c2ccc(C)cc2)C1 (centres undefined)	-	-	.	-	.
CSc1n[nH]c(=O)n1C1CCCCC1	-	18	-	-	-
SMILES	CHO-K1 Ca antag	CHO-K1 Ca ag	TRPML3 ag	M1 PAM parental	zfTRPN1 agonist
CC1CCN(S(=O)(=O)c2ccc(Cl)cc2)CC1	-	-	-	-	-
Cc1cc(C)c2c(CN3CCN(C)CC3)cc(=O)oc2c1	-	-	-	-	-
COc1cccc(CN2CCN(Cc3[nH]c4ccccc4c3C)CC2CCO)c1 (centres undefined)	-	22	-	-	-
CCOc1ccc(NC(=S)Nc2ccccc2C2CC2)cc1	26	-	-	-	-
COC(=O)NNC(=O)C1CCC(C(=O)NNC(=O)OC)CC1 (centres undefined)	-	-	-	-	-
CCCCCCCCCn1c2c(c(=N)c3c1CCC3)CCCC2	38	-	-	-	-
O=C(Nc1ccccc1)C1Cc2c(-c3ccco3)ccnc2O1 (centres undefined)	-	-	.	-	.
COc1ccc(N=Nc2ccc(O)c3ncccc23)cc1	-	-	-	-	-
Cc1ccc2nc(SCC(=O)NCc3ccccc3)nc(=O)n2c1	-	-	.	-	.
Cc1ccc(-n2nnnc2SCn2nnc3ccccc3c2=O)cc1	-	-	-	-	-
COC(=O)C1(C)CCCC2(C)C3CCC(C(C)C)C(CO)C3C(CO)CC12 (centres undefined)	-	-	.	-	.
COc1ccc(C(=O)COC(=O)C2COc3ccccc3O2)c(OC)c1 (centres undefined)	-	-	.	-	.
CCNc1c2c3c(cccc3n(C)c1=O)C(=O)c1ccccc1-2	.	.	88	.	195
Cc1ccccc1OCC(=O)N/N=C1\SCC(=O)N1Cc1ccccc1	-	-	-	-	-
CN(C)S(=O)(=O)c1ccc(Cl)c(NC(=O)CSc2nc3c(cc2C#N)C(=O)CCC3)c1	-	17	-	-	-
O=C(Nc1cccc(F)c1)c1ccccc1	36	-	-	-	-
O=C(COc1ccc(S(=O)(=O)NC2CCCCC2)cc1Cl)NCc1cccnc1	27.9	-	-	-	-
CC1=CC(C)C2(CO)COC(c3cccnc3)C1C2C (centres undefined)	27.6	-	-	-	-
Cc1ccccc1OCC(=O)OCC(=O)NC1CCCC(C)C1C (centres undefined)	-	-	.	-	.
Cn1c(=O)c(NCCO)c2c3c(cccc31)C(=O)c1ccccc1-2	-	34	282	-	454
CC(=O)c1c(C)[nH]c(C(=O)OCCCCN2C(=O)c3ccccc3C2=O)c1C	33.2	-	-	-	-
NC(=O)c1cccc(-c2coc3c(C(=O)NCc4ccccc4)cccc23)c1	-	-	.	-	.
COc1cccc(Cn2nnc(C(=O)Nc3cc(C)ccc3OC)c2N)c1	26	-	-	-	-
COCCNc1nc(NCc2ccccc2)nc2ccsc12	95	77	.	-	.
COc1ccc(S(=O)(=O)N(CC(=O)NCC2CCCO2)Cc2ccccc2)cc1 (centres undefined)	-	-	.	-	.
SMILES	CHO-K1 Ca antag	CHO-K1 Ca ag	TRPML3 ag	M1 PAM parental	zfTRPN1 agonist
CC(=O)N1CCc2cc(NC(=O)C3(C)CCN3Cc3ccccc3OC(F)F)ccc21 (centres undefined)	-	-	.	-	.
COc1ccc(CN2C[C@@H](CO)O[C@@H](n3cnc4c(NCc5ccncc5)ncnc43)C2)cc1	-	-	.	-	.
CC(OC(=O)CNC(=O)c1ccc(Cl)cc1)C(=O)NC1CCCCC1C (centres undefined)	25.2	-	.	-	.
CCCCOP(=O)(c1ccc(N(C)C)cc1)C(Nc1ccccc1)c1ccccc1 (centres undefined)	-	27	-	-	-
COc1ccc(-c2cc(C(=O)NCC3CCCCC3)[nH]n2)c(C)c1	-	-	.	-	.
COc1ccc(CN(CCCn2cnc3c(OC)ncnc32)CCCn2cnc3c(OC)ncnc32)cc1	-	-	.	-	.
CCCCCn1c2c(c(=N)c3ccccc31)CCC2	-	-	-	-	-
Cc1cc(CSc2ccccc2)ccc1NC(=O)c1ccc(Cl)c([N+](=O)[O-])c1	28	-	-	-	-
CN(CC(=O)Nc1ccc(F)c(F)c1F)C(=O)C1(c2ccccc2)CC1	24	-	.	-	.

Screens deposited in PubChem by The Scripps Research Institute Molecular Screening Center.
